This passage reports IC50 results from ChEMBL document CHEMBL1138750, “Design, synthesis, and biological evaluation of 1,2,3,7-tetrahydro-6h-purin-6-one and 3,7-dihydro-1h-purine-2,6-dione derivatives as corticotropin-releasing factor(1) receptor antagonists” (J Med Chem, 2004).

Molecules are shown by their SMILES.

Assay [1] deals with T1, Corticotropin-releasing factor receptor 1 (Rattus norvegicus, UniProt P35353).
T1 sequence (P35353 whole entry): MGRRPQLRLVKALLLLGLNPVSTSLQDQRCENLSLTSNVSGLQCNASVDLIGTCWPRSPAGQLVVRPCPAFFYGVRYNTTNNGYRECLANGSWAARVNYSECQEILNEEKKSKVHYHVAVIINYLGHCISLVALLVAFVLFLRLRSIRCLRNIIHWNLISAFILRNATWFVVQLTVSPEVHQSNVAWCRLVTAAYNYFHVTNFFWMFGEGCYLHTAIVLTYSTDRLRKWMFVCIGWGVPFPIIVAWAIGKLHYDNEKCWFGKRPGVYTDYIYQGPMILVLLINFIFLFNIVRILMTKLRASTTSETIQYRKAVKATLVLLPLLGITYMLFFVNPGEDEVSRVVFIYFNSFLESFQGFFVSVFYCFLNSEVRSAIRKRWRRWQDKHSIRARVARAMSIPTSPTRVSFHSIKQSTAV
The experiment in a line: Inhibition of [125I]- Ovine CRF binding to rat frontal cortex corticotropin releasing factor 1 receptor. The class given is tissue-based. In outline: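 Frozen rat frontal cortex homogenate (25 μg/well) in 50 mM HEPES pH 7.0 with 10 mM MgCl₂, 2 mM EGTA, protease inhibitors, 0.005% Triton X-100, bacitracin and 0.1% ovalbumin. Bound ligand collected by filtration on PEI-treated filters and gamma counted. Nonspecific binding defined with 1 μM DMP696.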

A short description of assay [2]: Inhibition of CRF-stimulated cAMP production in human Y-79 retinoblastoma cells. It counts as functional, cell-based. The conditions noted are these: Y79. In outline: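 Human Y-79 retinoblastoma cells, 20 000/well in HBSS with 2 mM CaCl₂, 5 mM MgCl₂, 20 mM HEPES and 1 mM IBMX. Antagonist (typically 0.01–10 000 nM) preincubated 30 min at 37 °C, then 1 nM CRF added for 30 min at 37 °C. cAMP read by HTRF against a cAMP standard curve. Percent inhibition of CRF-induced cAMP determined in triplicate; basal cAMP without CRF also measured.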

In assay [1], `CCCC(CCC)n1c(CC)nc2c1C(=O)N(C)C(C)N2c1ccc(Cl)cc1Cl` (stereo not drawn) displayed an IC50 of 0.383 µM. The same measure, in the same setting: the result for `CCCC(CCC)n1c(CC)nc2c1C(=O)N(C)CN2c1ccc(Cl)cc1` reads 0.173 µM; that for `CCc1nc2c(n1C(CC)C(C)C)C(=O)N(C)CN2c1ccc(Cl)cc1Cl` (stereo not drawn), 0.051 µM; that for `CCc1nc2c(n1C(CC)C1CC1)C(=O)N(C)CN2c1ccc(OC)cc1Cl` (stereo not drawn), 0.113 µM. On the same count and under the same terms, the result for `CCc1nc2c(n1Cc1ccccc1C)C(=O)N(C)CN2c1ccc(Cl)cc1Cl` reads 0.458 µM. The same measure, in the same setting: under `CCc1nc2c(n1C(C)C1CCC1)C(=O)N(C)CN2c1ccc(Cl)cc1Cl` (stereo not drawn) stands 0.026 µM.

In turn, `CCc1nc2c(n1C(CC)C1CC1)C(=O)N(C)CN2c1ccc(Cl)cc1Cl` (stereo not drawn) showed an IC50 in assay [1] of 0.014 µM. This IC50 is about 1.9-fold lower than that of the compound before. As to `CCCC(CCC)n1c(CC)nc2c1C(=O)N(C)C(CC)N2c1ccc(Cl)cc1Cl` (stereo not drawn), in assay [1], the half-inhibitory concentration (IC50) was determined as 0.626 µM.

The compound `CCCC(CCC)n1c(CC)nc2c1C(=O)N(C)CN2c1c(C)cc(C)cc1C` had a 50% inhibitory concentration (IC50) in assay [1] of 0.022 µM. This IC50 lies about 28-fold lower than the previous one. On the same count and under the same terms, the result for `CCCC(CCC)n1c(CC)nc2c1c(=O)n(C)c(=O)n2-c1ccc(Cl)cc1Cl` reads 0.075 µM; that for `CCc1nc2c(n1Cc1ccc(OC)cc1)C(=O)N(C)CN2c1ccc(Cl)cc1Cl`, 0.456 µM. The same measure, in the same setting: under `CCCC(CCC)n1c(CC)nc2c1C(=O)N(C)CN2c1ccc(C(C)C)cc1Cl` stands 0.05 µM.

Consider `CCCC(CCC)n1c(CC)nc2c1C(=O)N(C)CN2c1ccc(Cl)cc1Cl`, for which the IC50 is 0.0054 µM in assay [1] and 0.0242 µM in assay [2]. The compound `CCc1nc2c(n1C(CC)C(C)C)C(=O)N(C)CN2c1ccc(C(C)C)cc1Cl` (stereo not drawn) displayed an IC50 in assay [1] of 0.555 µM. As to `CCc1nc2c(n1Cc1ccc(-c3ccccc3)cc1)C(=O)N(C)CN2c1ccc(Cl)cc1Cl`, the IC50 in assay [1] was 0.324 µM. As to `CCCC(CCC)n1c(CC)nc2c1C(=O)N(C)CN2c1ccc(OC)cc1Cl`, the IC50 in assay [1] is 0.027 µM. The same measure, in the same setting: under `CCc1nc2c(n1Cc1ccccc1C)C(=O)N(C)CN2c1ccc(OC)cc1Cl` stands 0.875 µM. Consider `CCCC(C1CC1)n1c(CC)nc2c1C(=O)N(C)CN2c1ccc(Cl)cc1Cl` (stereo not drawn), for which the IC50 in assay [1] was 0.01 µM. For the compound `CCc1nc2c(n1C(C)C1CC1)C(=O)N(C)CN2c1ccc(Cl)cc1Cl` (stereo not drawn), the IC50 in assay [1] stood at 0.055 µM. The same measure, in the same setting: under `CCc1nc2c(n1C(CC)CC)C(=O)N(C)CN2c1ccc(Cl)cc1Cl` stands 0.112 µM; under `CCCC(COC)n1c(CC)nc2c1C(=O)N(C)CN2c1ccc(Cl)cc1Cl` (stereo not drawn), 0.043 µM. Regarding `CCCC(C)n1c(CC)nc2c1C(=O)N(C)CN2c1ccc(Cl)cc1Cl` (stereo not drawn), the IC50 in assay [1] came to 0.052 µM. In assay [1], `CCCCC(CC)n1c(CC)nc2c1C(=O)N(C)CN2c1ccc(Cl)cc1Cl` (stereo not drawn) displayed an IC50 of 0.018 µM.

The compound `CCc1nc2c(n1COCc1ccccc1)C(=O)N(C)CN2c1ccc(Cl)cc1Cl` came in with an IC50 in assay [1] of 0.86 µM. `CCc1nc2c(n1C(C1CC1)C1CC1)C(=O)N(C)CN2c1ccc(Cl)cc1Cl`: the values for the IC50 in assay [1] and in assay [2] were 0.006 µM and 0.0144 µM, respectively. Compound `CCCC(CCC)n1cnc2c1C(=O)N(C)CN2c1ccc(Cl)cc1Cl` had an IC50 in assay [1] of 0.898 µM. In other words, the sub-micromolar range.
